In ChEMBL document CHEMBL1126018, “Syntheses and 5-HT2 antagonist activity of bicyclic 1,2,4-triazol-3(2H)-one and 1,3,5-triazine-2,4(3H)-dione derivatives” (J Med Chem, 1992) one finds pA2 and inhibition data, which are given here for 27 molecules.

Assay [1] has as its target T1, Serotonin 2 (5-HT2) receptor (Rattus norvegicus) (UniProt P30994+P08909+P14842). The assay can be described thus: In vitro antagonistic activity against the contraction induced by 5-HT through 5-hydroxytryptamine 2 receptor in rat thoracic aortic strips; NC=non competitive antagonism. Format: functional. The following applies: filed as antagonist. The procedure, abridged: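 Rat thoracic aortic strips, isometric tension; equilibrated 120 min, primed with 60 mM KCl. Cumulative 5-HT (0.1-100 μM) curve, wash, 1 h later second cumulative 5-HT curve with test drug present. pA2 from the concentration-response curves where blockade is competitive (otherwise noncompetitive); single determination.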

The target of assay [2] is T2, Adrenergic receptor alpha-1 (Rattus norvegicus) (UniProt P15823+P23944+P43140). The assay can be described thus: In vitro antagonistic activity against the contraction induced by phenylephrine through Alpha-1 adrenergic receptor in rat thoracic aortic strips; NC = non-competitive inhibition. Format: functional. The method, boiled down:
(§1)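 Rat thoracic aortic strips, isometric tension; equilibrated 120 min, primed with 60 mM KCl. Cumulative phenylephrine (0.01-10 μM) curve, wash, 1 h later second cumulative curve with test drug present. pA2 from the concentration-response curves where blockade is competitive (otherwise noncompetitive); single determination.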

The target in assay [3] is Serotonin 2 (5-HT2) receptor (Rattus norvegicus, UniProt P30994+P08909+P14842). The assay can be described thus: In vitro antagonistic activity tested against the contraction induced by 5-HT through 5-hydroxytryptamine 2 receptor in rat thoracic aortic strips. The format is functional.
For assay [4], the target named is T3, Adrenergic receptor alpha-1 (Rattus norvegicus, UniProt P15823+P23944+P43140).
T3 sequence (P15823 whole entry): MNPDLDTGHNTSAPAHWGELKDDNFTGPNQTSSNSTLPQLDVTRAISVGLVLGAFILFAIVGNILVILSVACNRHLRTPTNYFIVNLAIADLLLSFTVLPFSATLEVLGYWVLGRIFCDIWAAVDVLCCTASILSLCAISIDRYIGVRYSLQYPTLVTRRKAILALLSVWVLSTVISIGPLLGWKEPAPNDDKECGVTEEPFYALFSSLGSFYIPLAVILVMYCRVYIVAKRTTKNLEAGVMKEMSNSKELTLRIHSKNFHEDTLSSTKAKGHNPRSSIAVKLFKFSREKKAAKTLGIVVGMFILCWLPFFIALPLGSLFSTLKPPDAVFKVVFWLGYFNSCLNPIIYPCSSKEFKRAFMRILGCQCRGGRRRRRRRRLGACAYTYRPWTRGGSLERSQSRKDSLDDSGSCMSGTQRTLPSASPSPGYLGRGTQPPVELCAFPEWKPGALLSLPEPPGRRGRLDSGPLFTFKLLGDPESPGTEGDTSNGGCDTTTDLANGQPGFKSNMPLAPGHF
T3 sequence (P23944 whole entry): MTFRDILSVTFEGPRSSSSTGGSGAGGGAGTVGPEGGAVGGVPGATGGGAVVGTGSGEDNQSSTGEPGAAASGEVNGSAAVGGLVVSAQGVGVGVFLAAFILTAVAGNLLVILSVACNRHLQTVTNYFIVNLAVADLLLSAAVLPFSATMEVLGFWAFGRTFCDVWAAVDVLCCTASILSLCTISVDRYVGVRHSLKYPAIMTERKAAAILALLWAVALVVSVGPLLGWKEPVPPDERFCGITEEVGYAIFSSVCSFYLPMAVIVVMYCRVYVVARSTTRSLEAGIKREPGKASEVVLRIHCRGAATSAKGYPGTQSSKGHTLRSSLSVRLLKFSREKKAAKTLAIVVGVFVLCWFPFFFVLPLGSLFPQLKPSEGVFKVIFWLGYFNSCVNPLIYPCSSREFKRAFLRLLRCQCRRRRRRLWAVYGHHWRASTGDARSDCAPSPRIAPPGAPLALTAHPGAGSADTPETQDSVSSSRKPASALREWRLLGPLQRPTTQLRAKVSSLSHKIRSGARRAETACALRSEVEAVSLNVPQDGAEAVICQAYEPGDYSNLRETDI
T3 sequence (P43140 whole entry): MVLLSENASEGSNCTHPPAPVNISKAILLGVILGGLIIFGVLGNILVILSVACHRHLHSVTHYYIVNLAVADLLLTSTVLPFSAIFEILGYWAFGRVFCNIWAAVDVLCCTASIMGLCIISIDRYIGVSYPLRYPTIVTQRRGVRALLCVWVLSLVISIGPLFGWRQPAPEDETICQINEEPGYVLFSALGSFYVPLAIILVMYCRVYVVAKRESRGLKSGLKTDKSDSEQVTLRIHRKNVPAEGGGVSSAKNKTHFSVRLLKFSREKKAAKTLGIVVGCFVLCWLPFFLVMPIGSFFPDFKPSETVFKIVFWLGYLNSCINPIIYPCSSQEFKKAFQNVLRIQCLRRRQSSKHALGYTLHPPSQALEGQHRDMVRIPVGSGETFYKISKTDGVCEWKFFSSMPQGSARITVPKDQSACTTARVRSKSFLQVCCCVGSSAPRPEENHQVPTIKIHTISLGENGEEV
Description: In vitro antagonistic activity tested against the contraction induced by phenylephrine through Alpha-1 adrenergic receptor in rat thoracic aortic strips. Format: functional. The method, boiled down:
as §1

In assay [5] the target is T2, Adrenergic receptor alpha-1 (Rattus norvegicus). Description: In vivo inhibitory activity in rats against elevation of blood pressure caused by phenylephrine (30 ug/kg, iv) through Alpha-1 adrenergic receptor, after 1 hr oral administration at dose of 10 mg/kg. Set-up: dose 10 mg/kg. The format is functional, organism-based. The procedure, abridged: (§2)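 Male SD rats under urethane (1 g/kg ip) and alpha-chloralose (80 mg/kg ip). Blood pressure recorded via carotid catheter and transducer, iv dosing via venous catheter. After oral drug or vehicle, phenylephrine 30 μg/kg iv. The pressor rise was expressed as % inhibition, mean ± SEM.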

Assay [6] has as its target T1, Serotonin 2 (5-HT2) receptor (Rattus norvegicus). Description: In vivo inhibitory activity of 10 mg/kg compound in rats against elevation of BP caused by 5-HT (300 ug/kg, iv) through 5-hydroxytryptamine 2 receptor 1 hr after oral administration. Format: functional, organism-based. Also noted: dose 10 mg/kg. The procedure, abridged: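 Male SD rats anesthetized with urethane (1 g/kg ip) plus alpha-chloralose (80 mg/kg ip). Carotid arterial catheter to a pressure transducer, venous catheter for injection. After oral drug or vehicle, 5-HT 300 μg/kg iv. The pressor phase following the brief hypotensive phase was measured and expressed as % inhibition, mean ± SEM.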

The target in assay [7] is T2, Adrenergic receptor alpha-1 (Rattus norvegicus). The assay can be described thus: In vivo inhibitory activity in rats against elevation of blood pressure caused by phenylephrine (30 ug/kg, iv) through alpha-1 receptor after 1 hr of oral administration at the dose of 10 mg/kg. Format: functional, organism-based. Set-up: dose 10 mg/kg. The method, boiled down:
as §2

Assay [8] deals with T3, Adrenergic receptor alpha-1. The assay can be described thus: In vitro antagonistic activity against the contraction induced by phenylephrine through alpha-1 receptor in rat thoracic aortic strips. The format is functional. The method, boiled down:
as §1

Molecules are shown by their SMILES.

T1 sequence (P08909 whole entry, looked up): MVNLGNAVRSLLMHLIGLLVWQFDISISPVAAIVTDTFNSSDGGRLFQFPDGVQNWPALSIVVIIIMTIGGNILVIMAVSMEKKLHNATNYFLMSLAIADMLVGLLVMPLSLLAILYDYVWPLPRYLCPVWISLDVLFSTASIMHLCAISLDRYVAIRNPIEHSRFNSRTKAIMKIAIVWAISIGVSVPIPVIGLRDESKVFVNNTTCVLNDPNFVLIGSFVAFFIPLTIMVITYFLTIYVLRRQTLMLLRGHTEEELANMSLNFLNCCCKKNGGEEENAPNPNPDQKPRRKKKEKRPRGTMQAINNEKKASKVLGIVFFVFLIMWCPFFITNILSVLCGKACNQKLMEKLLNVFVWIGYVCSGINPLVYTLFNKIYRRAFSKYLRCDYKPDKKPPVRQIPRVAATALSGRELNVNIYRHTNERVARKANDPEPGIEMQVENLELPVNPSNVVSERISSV
T1 sequence (P14842 whole entry, looked up): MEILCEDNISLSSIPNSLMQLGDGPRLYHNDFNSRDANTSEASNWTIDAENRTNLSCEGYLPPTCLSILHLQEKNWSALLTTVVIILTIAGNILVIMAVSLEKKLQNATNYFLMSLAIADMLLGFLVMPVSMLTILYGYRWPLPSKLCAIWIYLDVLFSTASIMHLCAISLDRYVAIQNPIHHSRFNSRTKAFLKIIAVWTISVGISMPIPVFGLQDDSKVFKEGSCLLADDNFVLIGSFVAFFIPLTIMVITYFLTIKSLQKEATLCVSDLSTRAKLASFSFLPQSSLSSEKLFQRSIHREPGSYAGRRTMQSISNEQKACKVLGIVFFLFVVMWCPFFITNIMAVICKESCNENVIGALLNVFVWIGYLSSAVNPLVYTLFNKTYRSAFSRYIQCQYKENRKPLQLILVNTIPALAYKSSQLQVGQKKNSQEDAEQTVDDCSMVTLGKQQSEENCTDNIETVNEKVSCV
T1 sequence (P30994 whole entry, looked up): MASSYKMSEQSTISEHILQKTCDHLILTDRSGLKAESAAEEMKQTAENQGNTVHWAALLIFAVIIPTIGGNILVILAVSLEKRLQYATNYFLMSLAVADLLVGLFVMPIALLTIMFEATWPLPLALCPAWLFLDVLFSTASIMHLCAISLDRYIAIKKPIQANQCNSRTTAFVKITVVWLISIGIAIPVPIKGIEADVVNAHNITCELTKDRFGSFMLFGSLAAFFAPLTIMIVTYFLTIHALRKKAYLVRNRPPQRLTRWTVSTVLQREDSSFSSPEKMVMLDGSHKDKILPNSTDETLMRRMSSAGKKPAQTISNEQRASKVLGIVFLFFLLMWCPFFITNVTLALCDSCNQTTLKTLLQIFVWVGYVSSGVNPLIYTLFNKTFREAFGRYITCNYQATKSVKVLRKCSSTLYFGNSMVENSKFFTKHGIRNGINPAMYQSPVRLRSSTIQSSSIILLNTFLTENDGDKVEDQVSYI

On to `O=C(c1ccc(F)cc1)C1CCN(CCCn2nc3n(c2=O)CCCCC3)CC1`, for which the pA2 result in assay [1] is reported as “Non-competitive antagonist”; in assay [2] it was “Non-competitive inhibition”.

As to `O=C(c1ccc(F)cc1)C1CCN(CCCn2nc3n(c2=O)CCCC3)CC1`, the results for the pA2 in assay [3] and in assay [4] were 7.7 and 7.8, respectively.

As for `O=C(c1ccc(F)cc1)C1(O)CCN(CCn2c(=O)nc3n(c2=O)CCCC3)CC1`, the results for the pA2 in assay [3] and in assay [4] were 6.7 and 7.2, respectively. In addition, the inhibition in assay [5] is 20%; in assay [6], 83%.

In the case of `O=c1n(CCN2CCC(=C(c3ccc(F)cc3)c3ccc(F)cc3)CC2)nc2n1CCSC2`, the pA2 was found to be 7.8 in assay [3] and 7.5 in assay [4]. Also, the inhibition in assay [5] was 4%; in assay [6], 67%.

On to `O=C(c1ccc(F)cc1)C1(O)CCN(CCCn2nc3n(c2=O)CCCCC3)CC1`, for which the pA2 in assay [3] came to 7.3; in assay [4], 7.6. In assay [6], the inhibition stood at 72%.

On to `O=C(c1ccc(F)cc1)C1(c2ccc(F)cc2)CCN(CCn2nc3n(c2=O)CCCC3)CC1`, for which the pA2 in assay [3] is 6; in assay [4] it was less than 6. For the same molecule, the inhibition came to 6% in assay [5] and 11% in assay [6].

Consider `O=c1nc2sccn2c(=O)n1CCN1CCC(=C(c2ccc(F)cc2)c2ccc(F)cc2)CC1`, for which the pA2 in assay [3] was 7.1; in assay [4], less than 6. The inhibition was determined as 20% in assay [5] and 93% in assay [6].

With `O=C(c1ccc(F)cc1)C1CCN(CCn2c(=O)nc3n(c2=O)CCC3)CC1`, the pA2 is given as 7.3 in assay [3] and 7.1 in assay [4]. Moreover, the inhibition in assay [5] was found to be 23%; in assay [6] it was 67%.

On to `O=c1n(CCN2CCC(=C(c3ccc(F)cc3)c3ccc(F)cc3)CC2)nc2n1CCOC2`, for which the figures for the pA2 in assay [3] and in assay [4] were 7.2 and 6.6, respectively. Also, the inhibition in assay [5] is 10%; in assay [6], 60%.

As for `O=c1n(CCN2CCC(=C(c3ccc(F)cc3)c3ccc(F)cc3)CC2)nc2n1CCC2`, the figures for the pA2 in assay [3] and in assay [8] were 7.1 and 6.9, respectively. For the same molecule, the inhibition in assay [7] was 6%; in assay [6], 74%.

Take `O=C(c1ccc(F)cc1)C1CCN(CCn2nc3n(c2=O)CCOC3)CC1`: the values for the pA2 in assay [3] and in assay [4] were 7.4 and 6.3, respectively. Besides, the inhibition in assay [5] is 36%; in assay [6], 62%.

With `O=c1nc2n(c(=O)n1CCN1CCC(=C(c3ccc(F)cc3)c3ccc(F)cc3)CC1)CCC2`, the pA2 is on record as 8.3 in assay [3] and 6.8 in assay [8]. In addition, the inhibition is 8% in assay [5] and 83% in assay [6].

Regarding `O=c1n(CCN2CCC(=C(c3ccccc3)c3ccc(F)cc3)CC2)nc2n1CCCCC2`, the figures for the pA2 in assay [3] and in assay [4] were 7.3 and 6.4, respectively. Besides, the results for the inhibition in assay [5] and in assay [6] were 7% and 84%, respectively.

For `O=C(c1ccc(F)cc1)C1CCN(CCCn2c(=O)nc3n(c2=O)CCCC3)CC1`, the pA2 in assay [3] is on record as 6.5; in assay [4], 7.3. The inhibition in assay [5] was found to be 53%; in assay [6] it was 78%.

Regarding `O=C(c1ccc(F)cc1)C1CCN(CCn2nc3n(c2=O)CCC3)CC1`, the pA2 in assay [3] was determined as 6.8; in assay [4], 6.4. Also, the inhibition in assay [5] amounted to 36%; in assay [6] it was 65%.

Consider `O=C(c1ccc(F)cc1)C1CCN(CCn2c(=O)nc3sccn3c2=O)CC1`, for which the results for the pA2 in assay [3] and in assay [2] were 7.9 and “Non-competitive inhibition”, respectively. Besides, the inhibition in assay [5] was found to be 50%; in assay [6], 79%.

For the molecule `O=C(c1ccc(F)cc1)C1CCN(CCn2nc3n(c2=O)CCCC3)CC1`, the pA2 is on record as 7.4 in assay [3] and less than 6 in assay [4]. Moreover, the inhibition is 32% in assay [5] and 91% in assay [6].

With `O=c1n(CCN2CCC(=C(c3ccc(F)cc3)c3ccc(F)cc3)CC2)nc2n1CCCO2`, the pA2 in assay [4] turned out to be 7.8. The results for the inhibition in assay [5] and in assay [6] were 16% and 89%, respectively.

With `O=C(c1ccc(F)cc1)C1CCN(CCn2c(=O)nc3ccccn3c2=O)CC1`, the pA2 in assay [3] came to 8.1; in assay [4] it was 7.5.

For `O=c1n(CCN2CCC(=C(c3ccc(F)cc3)c3ccc(F)cc3)CC2)nc2n1CCCCC2`, the pA2 in assay [3] came to 8.5; in assay [8] it was 7. Besides, the values for the inhibition in assay [7] and in assay [6] were 3% and 90%, respectively.

With `O=c1nc2n(c(=O)n1CCN1CCC(=C(c3ccc(F)cc3)c3ccc(F)cc3)CC1)CCCC2`, the results for the pA2 in assay [3] and in assay [8] were 8.3 and 6.8, respectively. In addition, the inhibition was found to be 12% in assay [7] and 93% in assay [6].

Consider `COc1ccc(C(=C2CCN(CCn3nc4n(c3=O)CCCC4)CC2)c2ccc(OC)cc2)cc1`, for which the pA2 was 6.8 in assay [3] and 7.2 in assay [8]. Moreover, the inhibition in assay [7] was 4%; in assay [6] it was 41%.

In the case of `O=c1n(CCN2CCC(=C(c3ccccc3)c3ccccc3)CC2)nc2n1CCCCC2`, the pA2 in assay [3] was 7; in assay [4], less than 6. The results for the inhibition in assay [5] and in assay [6] were 3% and 42%, respectively.

As for `O=C(c1ccc(F)cc1)C1CCN(CCn2nc3n(c2=O)CCCC3)CC1c1ccc(F)cc1` (stereo not given), the pA2 in assay [3] and in assay [4] was 6.8 throughout. The inhibition in assay [5] was determined as 15%; in assay [6], 90%.

As for `N#CC(=C1CCN(CCn2nc3n(c2=O)CCCC3)CC1)c1ccc(F)cc1`, the pA2 in assay [3] is 6.7; in assay [4], 6.3. For the same molecule, the figures for the inhibition in assay [5] and in assay [6] were 2% and 32%, respectively.

As for `O=C(c1ccc(F)cc1)C1(O)CCN(CCn2nc3n(c2=O)CCCC3)CC1`, the pA2 in assay [3] was found to be 6.8; in assay [4] it was 7. Also, the inhibition is 15% in assay [5] and 85% in assay [6].

On to `O=C(c1ccc(F)cc1)C1CCN(CCn2c(=O)nc3n(c2=O)CCCCC3)CC1`, for which the pA2 in assay [3] is 7.8; in assay [4], 6.9. For the same molecule, the inhibition in assay [5] worked out at 15%; in assay [6], 78%.

One may read the pA2 as a measure of antagonist potency on a negative log scale. Lower therefore signals lower antagonist potency. The inhibition is the relative decrease from the control value, in per cent. The low end stands for little suppression, the high end for strong suppression.
